Assay results from publication PMC10732652 (Virulence, 2023).
Entries after “also recorded” stand apart in the source; their conditions may differ.

Assays:
[1] = test system: ScpC protease; settings: S. pyogenes; cited from earlier work
[2] = test system: PepO; assay: Cleavage of cathelicidins by recombinant PepO; format: in vitro ADME, Streptococcus suis; settings: 20 μM peptide, 500 nM PepO, PBS, 37°C, 3 hours; SDS-PAGE
Method in brief: (§1)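 Enzyme: His-tagged PepO (aa 29–663) or its Glu513→Ala variant, expressed from pET22b in E. coli BL21(DE3) with 0.5 mM IPTG at 16°C for 12 h. Purified by Ni-Sepharose and exchanged into PBS. Substrates were synthetic LL-37 or mCRAMP (>95% purity). Uncleaved peptide served as control. Products were analysed by SDS-PAGE or MALDI-TOF/TOF MS.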

[3] = test system: Mouse neutrophils; assay: Neutrophil chemotaxis assay; format: cell-based; settings: 1 μM in bottom chamber, 5 × 10^5 cells, 40 minutes, 37°C
Method in brief: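 Bone-marrow neutrophils from C57BL/6 mice, purified on Histopaque-1119/1077 gradients, CellTracker Green-labelled, 1 × 10^7 cells/ml in RPMI-1640. 5 × 10^5 cells placed in Transwell inserts; 1 μM peptides, PepO digests or fragments in lower chamber; 5 μM fMLP as positive control. 40 min at 37°C, migrated cells counted by fluorescence microscopy. CI = cells migrating toward stimulus ÷ toward medium.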

[4] = test system: PepOE513A; assay: Cleavage of cathelicidins by catalytic site-mutated PepOE513A; format: in vitro ADME, Streptococcus suis; settings: 20 μM peptide, 500 nM PepOE513A, PBS, 37°C, 3 hours; SDS-PAGE
Method in brief: as §1

[5] = test system: Mouse peritoneal macrophages; assay: Lysosome formation analysis; format: cell-based; settings: 2 μM, 37°C, 4 hours, 5 × 10^4 cells, CLSM
Method in brief: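 Macrophages from peritoneal fluid of C57BL/6 mice 3 days after i.p. thioglycollate; spun 600 × g 10 min, kept in RPMI-1640, non-adherent cells removed at 6 h. 5 × 10^4 cells exposed 4 h at 37°C to peptides, PepO digests or fragments. Fixed in 4% formaldehyde, permeabilised with 0.1% Triton X-100, blocked in 3% BSA. Rabbit anti-LAMP1 (37°C, 1 h), Alexa Fluor 594 secondary, DAPI; confocal imaging.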

[6] = test system: ApdS; settings: cited from earlier work
[7] = test system: S. suis WT, ΔpepO, and CΔpepO strains; assay: Bactericidal assay, sensitivity of S. suis strains toward cathelicidins; format: cell-based, Streptococcus suis; settings: 8 × 10^4 CFU/ml in PBS, peptide 0–4 μM, 37°C, 1 hour, CFU counting on TSA
Method in brief: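 S. suis serotype 2 strain 05ZYH33 (wild type), its ΔpepO mutant and the complemented strain were grown in TSB at 37°C with 5% CO2 to OD600 0.5. Cells were washed twice and resuspended in PBS. After 1 h at 37°C with LL-37 or mCRAMP, samples were serially diluted and plated on TSA to count surviving CFU.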

[8] = test system: S. suis ΔpepO; assay: Live/Dead staining; format: cell-based, Streptococcus suis; settings: 1 × 10^5 CFU/ml, 2 μM, 1 hour, CLSM
Method in brief: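 S. suis serotype 2 strain 05ZYH33 ΔpepO mutant, grown in TSB at 37°C/5% CO2; fresh culture washed twice, diluted to 1 × 10^5 CFU/ml. Exposed 1 h to 2 μM cathelicidin peptides, their PepO digests (20 μM peptide + 500 nM His-tagged PepO, PBS, 37°C, 3 h) or truncated fragments. BacLight stained, washed after 15 min, confocal imaging: SYTO9 480/500 nm, PI 490/635 nm.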

[9] = test system: aminopeptidase ApdS; settings: S. suis; cited from earlier work
[10] = test system: PepO; assay: 500 nM of PepO in PBS; settings: S. suis, 37°C, up to 3 hours
[11] = test system: ScpC protease; settings: cited from earlier work

| Substance | Cleavage by PepO [2] | Chemotaxis of neutrophils (chemotaxis index, CI) [3] | Lysosome formation (LAMP1) [5] | Membrane damage, viable and dead bacteria (SYTO9/PI) [8] | other results |
| --- | --- | --- | --- | --- | --- |
| GLLRKGGEKIGEKLKKIGQKIKNFFQKLVPQPEQ | – | – | – | – | not cleaved [1]: cannot cleave mCRAMP |
| LL-37 | the band intensity of LL-37 disappeared | effectively chemoattracted mouse neutrophils | facilitated lysosome formation in mouse macrophages | the number of dead bacteria was clearly larger than that in the PBS-treated group | Cleavage by PepOE513A [4]: could not cleave LL-37; Time to cleavage by ApdS [6]: in just a few seconds; Resistance of complementary strain CΔpepO [7]: partially restored |
| LLGDFFRKSKEKIGKEFKRIVQRIKDFLRNLVPRTES | – | – | – | – | fragment found [9]: 3 AA at the N-terminal; fragment found [10]: FR-7 (F6-K12); FRKSKEK, major; also recorded: IG-7 (I13-R19); IGKEFKR, major |
| mCRAMP | also cleaved by PepO | chemoattracted mouse neutrophils just as well as LL-37 | facilitated lysosome formation in mouse macrophages | the number of dead bacteria was clearly larger than that in the PBS-treated group | Cleavage by ScpC protease [11]: cannot cleave mCRAMP |
